Most compounds without a hit are left out; they make up all but 1.6% or so of the library.
MLLE-PAM2 inh: inhibitors of PABP1 MLLE–PAM2 peptide binding, primary screen, biochemical, fluorescence polarization, FITC-PAM2, GST-MLLE; inhibition, % at 20 µM; AID 588489, 2011; 360,000 tested, 0.36% active; Polyadenylate-binding protein 1 (Homo sapiens), P11940; in the data active = inhibition above about 35%, passing the limit was not always enough;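 note: plate controls were DMSO wells with GST-MLLE for no effect and wells lacking GST-MLLE protein for full effect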
RBBP9 inhibitor: human RBBP9 inhibitors, primary screen, biochemical, fluorescence polarization, FP-Rh probe, HTS. inhibition, % at 7.94 µM. 220,000 tested, 0.2% active. recombinant RBBP9. Serine hydrolase RBBP9 (Homo sapiens), O75884;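 active = inhibition above the campaign mean of all tested compounds plus 3 SD, cut at about 14% in these data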;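 note: plate controls were DMSO wells with RBBP9 for no effect and wells lacking RBBP9 protein for full effect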
Target sequence (O75884 whole entry, looked up): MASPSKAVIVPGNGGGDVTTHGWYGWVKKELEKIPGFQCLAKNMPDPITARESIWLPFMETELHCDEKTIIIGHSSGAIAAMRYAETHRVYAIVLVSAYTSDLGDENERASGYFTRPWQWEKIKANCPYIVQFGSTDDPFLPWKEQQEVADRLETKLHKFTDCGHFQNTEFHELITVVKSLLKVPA
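Assay system: recombinant human RBBP9; Reagent: Serine-hydrolase probe FP-Rh, 375 nM pre-mixing; Doses: 7.94 µM single dose, 0.794% DMSO; Incubation: 30 min then 45 min, 25 °C; Detection: fluorescence polarization (mP), excitation 525 nm, emission 598 nm; Evaluation: percent inhibition from mP, scaled between DMSO and no-protein wells.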
eIF4H inh: human eIF4H binding inhibitors, primary screen, translation initiation inhibitor project, biochemical, uHTS, fluorescence polarization; Eukaryotic translation initiation factor 4H (Homo sapiens), Q15056; eIF4H fluorescence polarization binding assay; inhibition, % at 35 µM; 290,000 tested, 0.94% active; AID 2012, 2009;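 note: calls also rest on retests at 20 µM and on dose response follow-up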
PABP polyA inh: PABP poly(A) RNA binding inhibitors, primary screen, biochemical, fluorescence polarization, uHTS; 290,000 tested, 1% active; calls only at 35 µM; AID 2014, 2009; Polyadenylate-binding protein 1 (Homo sapiens), P11940;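 note: calls also rest on retests at 20 µM and on dose response follow-up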
TCR CD3 inh: inhibitors of human TCR-CD3 interaction, primary screen, biochemical, fluorescence, TAMRA-labeled TCR probe; inhibition, % at 9.4 µM; 360,000 tested, 0.37% active; in the data active = inhibition above about 19%;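 note: recombinant mutant TCR 2C K166C tagged with TAMRA read by polarization; 0% = receptor in buffer alone and 100% = receptor with positive control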
BSA probe FL: compounds interfering with TAMRA-BSA probe, counter-screen for TCR-CD3 interaction inhibitor project, biochemical, fluorescence, TAMRA-labeled BSA; TAMRA-labeled BSA probe fluorescence counterscreen; 1,200 tested, 10% active; shares compounds with TCR CD3 inh; inhibition, % at 9.4 µM; in the data active = inhibition above about 23%;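 note: 0% = buffer low control and 100% = reference high control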
TCR-CD3 inh conf: TCR-CD3 interaction inhibitors, retest, confirmation, biochemical, fluorescence, TAMRA-labeled TCR probe; shares compounds with TCR CD3 inh; TAMRA-labeled TCR probe fluorescence binding assay; inhibition, % at 9.4 µM; 1,200 tested, 48% active; in the data active = inhibition above about 19%
* marks the source's active call; other numbers are inactive results; i = inactive; ? = inconclusive; · = not tested or not shown; + = active, no number. Unless noted, the rule behind the calls is not given here.

SMILES	MLLE-PAM2 inh	RBBP9 inhibitor	eIF4H inh	PABP polyA inh	TCR CD3 inh	BSA probe FL	TCR-CD3 inh conf
Nc1ccc([N+](=O)[O-])cc1C(=O)NNC(=O)c1ccco1	-11	-2	3	i	27*	-11	32*
O=C(Nc1cccc2[nH]ncc12)NS(=O)(=O)c1ccccc1	-7	·	40	i	58*	35*	27*
O=C1COc2ccc(C(=O)COC(=O)/C=C/c3ccc(Br)o3)cc2N1	-20	·	·	·	22*	-2	21*
CCc1ccc(N2CC(C(=O)N/N=C/c3ccccc3OC)CC2=O)cc1 (stereo not given)	-4	·	8	i	-7	·	·
O=C(COC(=O)Cc1cccs1)Nc1ccc(OC(F)(F)F)cc1	-21	·	·	·	62*	2	2
Cc1nc2ccccc2c(=O)n1/N=C/c1ccc(O)c(O)c1O	26	·	90*	+	41*	-10	25*
COc1cccc2c1C(=O)c1c(O)c3c(c(O)c1C2=O)C[C@](O)(C(C)=O)C[C@H]3O[C@@H]1C[C@@H](N)[C@@H](O)[C@@H](C)O1	159	·	·	·	163*	179*	148*
COc1ccc(C2C(C#N)=C(N)OC3=C2C(=O)CCC3)cc1Cn1nc(C)c([N+](=O)[O-])c1C (stereo not given)	16	-4	2	i	42*	-1	1
CCOC(=O)c1cc2ccccc2n1C1CCN(C)CC1	·	·	·	·	-7	·	·
CN(C)c1cccc2c(S(=O)(=O)NC(=O)[C@H]3O[C@@H](n4ccc(=O)[nH]c4=O)[C@H](O)[C@@H]3O)cccc12	·	·	·	·	9	·	·
CS(=O)(=O)Nc1ccc(-c2n[nH]c(=S)n2-c2ccccc2)cc1	-2	-8	-9	i	37*	3	0
CCN1CCN(Cc2ccc(NC(=O)c3ccc(C)c(NC(=O)c4cc(-c5ccc(Br)cc5)n[nH]4)c3)cc2C(F)(F)F)CC1	14	·	-26	i	26*	8	8
COC(=O)C1=C(C)N(C)C(=NCc2cccc(C(F)(F)F)c2)NC1c1ccccc1C(F)(F)F (stereo not given)	·	·	·	·	5	·	·
CC(C)Cc1nc2sc3c(=O)[nH]cnc3c2c2c1CCCC2	6	-7	-6	i	20*	5	7
COC(=O)[C@@]1(Cc2ccc(OC)cc2)[C@H]2c3cc(C(=O)N4CCCC4)n(Cc4ccc(C)o4)c3C[C@H]2CN1C(=O)c1ccccc1	·	-8	-6	i	60*	0	-3
O=c1cc(-c2ccc(O)c(O)c2)oc2ccc3ccccc3c12	0	·	·	·	56*	-6	48*
COC(=O)C1=C(C)N(Cc2ccccc2)C(=S)NC1c1cccc(Br)c1 (stereo not given)	·	·	·	·	0	·	·
O=c1c(OC2OC(CO)C(O)C(O)C2OC2OC(CO)C(O)C(O)C2O)c(-c2ccc(O)cc2)oc2cc(O)cc(O)c12 (stereo not given)	3	·	44	i	23*	-4	14
COc1ccc(C2CC(=O)C(c3ccc(C(F)(F)F)cc3)=CN2Cc2ccccc2)cc1 (stereo not given)	·	·	·	·	-3	·	·
CCNc1ccccc1CP(=O)(c1ccccc1)c1ccccc1O (stereo not given)	·	·	?	?	51*	4	5
O=C(N/N=C/c1cc([N+](=O)[O-])ccc1O)c1cccc2cc[nH]c12	13	-6	10	i	20*	-8	19
CCCOc1ccc(C(=O)NNC(=S)NC(=O)c2ccco2)cc1	-19	2	0	i	20*	-13	14
CCc1c(-c2cccc(Br)c2)ncn1CCc1ccccc1OC	·	·	·	·	4	·	·
O=c1cc(-c2ccc(O)c(O)c2)oc2cc(O[C@@H]3O[C@H](CO)[C@@H](O)[C@H](O)[C@H]3O)cc(O)c12	-13	·	·	·	·	·	·
Cc1onc(-c2c(F)cccc2Cl)c1C(=O)NC1CC1	-8	·	7	i	6	·	·
SMILES	MLLE-PAM2 inh	RBBP9 inhibitor	eIF4H inh	PABP polyA inh	TCR CD3 inh	BSA probe FL	TCR-CD3 inh conf
CC(=C/c1ccccc1)/C=N/n1c(-c2ccco2)n[nH]c1=S	-26	3	-6	i	0	·	·
COc1cc(/C=N/N=C2/C(=O)Nc3ccccc32)ccc1O	3	-7	1	i	-7	·	·
Cc1ccc(S(=O)(=O)/N=C2\C=C(NS(=O)(=O)c3ccccc3)C(=O)c3ccccc32)cc1	6	·	·	·	-1	·	·
O=C(N[C@H](C(=O)N1CCC[C@H]1C(=O)NC1CCCC1)c1ccccc1)C1CCCC1	·	·	·	·	-3	·	·
Oc1ccc2c(c1)C1CCCC1(N1CCOCC1)O2 (stereo not given)	9	-8	34	i	11	·	·
CC(OC(=O)c1ccc(NC(=O)CC#N)cc1)C(=O)NC(=O)NC1CCCCC1 (stereo not given)	-14	·	7	i	20*	-1	1
CCc1n[nH]c(=S)n1/N=C/c1cc(OC)cc([N+](=O)[O-])c1O	-2	-1	60	i	44*	-14	44*
N#Cc1ccc(C(=O)NCC2CCN(C(=O)C(=O)c3cccs3)CC2)cc1	·	·	·	·	-4	·	·
O=C(CCCN1C(=O)/C(=C/c2cccs2)SC1=S)NNC(=O)c1ccccc1O	1	-5	-6	i	31*	-5	31*
CN=c1c([N+](=O)[O-])nn(-c2ccc3c(c2)OCCO3)n1O	6	-1	-8	i	64*	0	2
O=C(NNC(=O)C1CCN(S(=O)(=O)c2ccc(Cl)cc2)CC1)c1ccccc1O	-1	·	·	·	34*	-3	31*
COc1ccccc1NC(=O)c1ccc(NC(=O)c2cc3c(s2)CCC3)cc1	-3	-7	-7	i	-4	·	·
NC(=O)C1=C[C@@H](c2ccc(C(F)(F)F)cc2)C[C@@H](OCc2ccc(CO)cc2)O1	1	-3	-13	i	-6	·	·
C/C(=N\NC(=O)c1ccc(N2CCCC2=O)cc1)c1ccc(O)cc1O	-3	·	7	i	24*	-9	10
CC(C)CNC(=O)/C=C/c1cccs1	14	2	-13	i	-3	·	·
COc1ccc(NC(=O)CCCNC(=O)Cn2cnc3sc(C)c(C)c3c2=O)c(OC)c1	-9	·	-23	i	72*	-4	1
COc1ccc(OC)c(N2C(=NC(=O)C3CCCCC3)SC3CS(=O)(=O)CC32)c1 (stereo not given)	9	·	-4	i	41*	-1	4
Cc1ccc2[nH]c(C(=O)N/N=C/c3ccccc3O)c(C)c2c1	5	·	2	i	20*	-6	19
CN(C)/C=C(\C=O)c1onc(-c2ccccc2Cl)c1C#N	-1	-4	9	i	-2	·	·
Cc1ccc(C(C(=O)NC2CCCCC2)N(CC2CCCO2)C(=O)CNC(=O)c2cccs2)cc1 (stereo not given)	-1	-2	-10	i	-2	·	·

Compound activity (PubChem)
